Values after ≈ are worked out from the molar mass of the structure shown.
Legend:
[1] = test system: various yeast strains and filamentous fungi; assay: Antifungal MIC, summary over the fungal strains tested; format: cell-based, Candida and Aspergillus species; conditions: for MIC of sulfone relative to MIC of corresponding thioether: collection of fungal strains, generally; for MIC values, range: range over the fungal strains tested
[2] = test system: various yeast strains (C. albicans); assay: In vitro combination study with POS, summary over yeast strains; format: cell-based; conditions: for lowering of the MIC value by POS: in combination with POS; for FICI values, range: with POS, all tested fungal strains (except 3d against strain A)
Outline: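 Posaconazole was tested in combination with the test compound against yeast strains, both azole-resistant and azole-susceptible. FICI = (MIC of A in combination / MIC of A alone) + (MIC of B in combination / MIC of B alone). FICI ≤ 0.5 was scored synergy, 0.5 < FICI < 4 no interaction, and FICI ≥ 4 antagonism.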

A549 cell line = assay: Mammalian cell cytotoxicity assay; format: cell-based
BEAS-2B cell line = assay: Mammalian cell cytotoxicity assay; format: cell-based
[3] = test system: murine red blood cells (mRBCs); assay: Hemolytic assay; format: cell-based, mouse; conditions: for hemolysis: at higher concentrations
Outline: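 Hemolysis was measured on murine red blood cells exposed to the test compounds. Gramicidin, amphotericin B and the parent aminoglycoside were run as comparators.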

Pythium insidiosum = conditions: in vitro; cited from earlier work
[4] = test system: S. aureus NRS385 (USA 300) (VIII); assay: Antibacterial MIC determination; format: cell-based; conditions: Staphylococcus aureus, NRS385|USA300
Outline: (§1)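 MICs in μg/mL against a panel of 11 Gram-positive strains (including MRSA strains and VRE) and six Gram-negative strains. The panel held strains both susceptible and resistant to the parent aminoglycoside, each coded by a roman numeral. Each determination was run at least in duplicate.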

[5] = test system: S. aureus NRS383 (USA 200) (VII); assay: Antibacterial MIC determination; format: cell-based; conditions: Staphylococcus aureus, NRS383|USA200
Outline: as §1

MRSA (III) = assay: Antibacterial MIC determination; format: cell-based; conditions: Staphylococcus aureus
Outline: as §1

[6] = test system: AAC(3), AAC(2′), and AAC(6′); assay: TLC assessment of modification by AACs alone and together; format: biochemical; conditions: for modification by three AACs used simultaneously (TLC): AAC(3), AAC(2′) and AAC(6′) simultaneously
[7] = test system: C. albicans ATCC 64124 (strain B); assay: Time-kill assay; format: cell-based; conditions: for time-kill activity at subinhibitory concentration: 1/2 MIC, 24 h period; for time to complete fungal cell death: at MIC
[8] = test system: tested Gram-positive bacteria; assay: Antibacterial MIC, summary over the Gram-positive panel; format: cell-based; conditions: iv
Outline: as §1

[9] = test system: K. pneumoniae ATCC 27736 (XV); assay: Antibacterial MIC determination; format: cell-based; conditions: Klebsiella pneumoniae, ATCC27736
Outline: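 MIC in μg/mL against a panel of Gram-positive and Gram-negative strains that includes strains susceptible and resistant to the parent aminoglycoside; each determination done at least in duplicate.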

E. coli MC1061 (XIV) = assay: Antibacterial MIC determination; format: cell-based; conditions: Escherichia coli
Outline: as §1

[10] = test system: Aspergillus nidulans ATCC 38163 (H); assay: Antifungal MIC determination; format: cell-based; conditions: Aspergillus nidulans (strain H)
[11] = test system: C. albicans ATCC 10231 (strain A); assay: Spontaneous frequency of resistance; format: cell-based
[12] = cited from earlier work
S. aureus ATCC 29213 (V) = assay: Antibacterial MIC determination; format: cell-based; conditions: Staphylococcus aureus, ATCC29213
Outline: as §1

[13] = test system: Gram-negative bacterial strains tested; assay: Antibacterial MIC, summary over the Gram-negative panel; format: cell-based
[14] = at 50× MIC, MIC as in combination with POS

CCCCCCCCCCCCCCS(=O)(=O)C[C@@H]1O[C@@H](O[C@@H]2[C@@H](O)[C@H](O[C@@H]3O[C@@H](CN)[C@H](O)[C@@H](O)[C@@H]3N)[C@@H](N)C[C@H]2N)[C@@H](O)[C@H](N)[C@H]1O [Compound 4d]
MIC of sulfone relative to MIC of corresponding thioether [1]: ≤ 2 fold dilution

CC[C@@H]([C@H](C)O)n1ncn(-c2ccc(N3CCN(c4ccc(OC[C@@H]5CO[C@@](Cn6cncn6)(c6ccc(F)cc6F)C5)cc4)CC3)cc2)c1=O [POS, posaconazole, reference compound]
reduction of the MIC values of POS ([2]; in the presence of 3c): 16–64 fold
reduction of the MIC values of POS ([2]; in the presence of 3d): 16–32 fold

CCCCCCCCSC[C@@H]1O[C@@H](O[C@@H]2[C@@H](O)[C@H](O[C@@H]3O[C@@H](CN)[C@H](O)[C@@H](O)[C@@H]3N)[C@@H](N)C[C@H]2N)[C@@H](O)[C@H](N)[C@H]1O [Compound 3a]
toxicity (A549 cell line): little to no toxicity
toxicity (BEAS-2B cell line): little to no toxicity
hemolysis [3]: little to no hemolysis

CCCCCCCCCCCCS(=O)(=O)C[C@@H]1O[C@@H](O[C@@H]2[C@@H](O)[C@H](O[C@@H]3O[C@@H](CN)[C@H](O)[C@@H](O)[C@@H]3N)[C@@H](N)C[C@H]2N)[C@@H](O)[C@H](N)[C@H]1O [Compound 4c]
MIC of sulfone relative to MIC of corresponding thioether [1]: ≤ 2 fold dilution

NC[C@@H]1O[C@H](O[C@H]2[C@@H](O)[C@H](O[C@@H]3[C@@H](O)[C@H](N)C[C@H](N)[C@H]3O[C@H]3O[C@H](CN)[C@@H](O)[C@H](O)[C@H]3N)O[C@@H]2CO)[C@H](N)[C@@H](O)[C@@H]1O [NEO, neomycin B]
concentration displaying antifungal activity (antifungal MIC) (Pythium insidiosum): 64 µg/mL

CCCCCCCCCCCCCCSC[C@@H]1O[C@@H](O[C@@H]2[C@@H](O)[C@H](O[C@@H]3O[C@@H](CN)[C@H](O)[C@@H](O)[C@@H]3N)[C@@H](N)C[C@H]2N)[C@@H](O)[C@H](N)[C@H]1O [Compound 3d]
MIC [4]: 16 to 32 µg/mL (≈ 23 to 46 µM)
MIC [5]: 8 to 16 µg/mL (≈ 11.5 to 23 µM)
MIC values, range [1]: ≤1.95 to 15.6 µg/mL
MIC (MRSA (III)): 32 to 64 µg/mL (≈ 46 to 92 µM)
modification by three AACs used simultaneously (TLC) [6]: only the 3-monoacetylated product was obtained
lowering of the MIC value by POS [2]: 2–8 fold
FICI values, range [2]: 0.07 to 0.31
time-kill activity at subinhibitory concentration [7]: fungistatic activity
time to complete fungal cell death [7]: 12 h

NC[C@H]1O[C@H](O[C@H]2[C@H](O)[C@@H](O[C@H]3O[C@H](CO)[C@@H](O)[C@H](N)[C@H]3O)[C@H](N)C[C@@H]2N)[C@H](O)[C@@H](O)[C@@H]1O [KANA, kanamycin A]
MIC [8]: > 128 µg/mL
MIC [9]: 16 to 32 µg/mL (≈ 33 to 66 µM)
MIC (E. coli MC1061 (XIV)): 8 to 16 µg/mL (≈ 16.5 to 33 µM)

CCCCCCCCCCCCSC[C@@H]1O[C@@H](O[C@@H]2[C@@H](O)[C@H](O[C@@H]3O[C@@H](CN)[C@H](O)[C@@H](O)[C@@H]3N)[C@@H](N)C[C@H]2N)[C@@H](O)[C@H](N)[C@H]1O [Compound 3c]
times better than KANB [10]: 64 times
MIC values, range [1]: ≤1.95 to 31.2 µg/mL
lowering of the MIC value by POS [2]: 4–16 fold
FICI values, range [2]: 0.07 to 0.31
mutants ([11]; 3c (8 μg/mL) and POS (0.25 μg/mL), 96 h incubation): 24 colonies
spontaneous frequency rate of resistance ([11]; combination of 3c and POS): 2.4 × 10^−7
mRBCs lysed ([3]; 50× MIC, MIC as in combination with POS): 60%
less hemolytic than AmB [3, 14]: ~ 30%
less hemolytic than gramicidin [3, 14]: ~ 20%
time-kill activity at subinhibitory concentration [7]: fungistatic activity
time to complete fungal cell death [7]: 24 h

CNC(C)C1CCC(N)C(OC2C(N)CC(N)C(OC3OCC(C)(O)C(NC)C3O)C2O)O1 (stereo not shown) [GEN, gentamicin]
concentration displaying antifungal activity (antifungal MIC) (Pythium insidiosum): 64 µg/mL
safe serum concentration [12]: 30 to 40 µg/mL

CCCCCCCCCCSC[C@@H]1O[C@@H](O[C@@H]2[C@@H](O)[C@H](O[C@@H]3O[C@@H](CN)[C@H](O)[C@@H](O)[C@@H]3N)[C@@H](N)C[C@H]2N)[C@@H](O)[C@H](N)[C@H]1O [Compound 3b]
MIC [4]: 32 to 64 µg/mL (≈ 50 to 100 µM)
MIC (S. aureus ATCC 29213 (V)): 16 to 32 µg/mL (≈ 25 to 50 µM)
toxicity (A549 cell line): little to no toxicity
toxicity (BEAS-2B cell line): little to no toxicity
hemolysis [3]: little to no hemolysis

CCCCCCCCCCCCCCCCSC[C@@H]1O[C@@H](O[C@@H]2[C@@H](O)[C@H](O[C@@H]3O[C@@H](CN)[C@H](O)[C@@H](O)[C@@H]3N)[C@@H](N)C[C@H]2N)[C@@H](O)[C@H](N)[C@H]1O [Compound 3e]
times better than FLC [10]: 32 times
times better than KANB [10]: 64 times
MIC values, range [1]: 1.95 to 3.9 µg/mL
times more effective than KANB ([1]; several of the tested yeast strains): 32 times

NC[C@H]1O[C@H](O[C@H]2[C@H](O)[C@@H](O[C@H]3O[C@H](CO)[C@@H](O)[C@H](N)[C@H]3O)[C@H](N)C[C@@H]2N)[C@H](N)[C@@H](O)[C@@H]1O [KANB, kanamycin B, reference compound]
modification by three AACs used simultaneously (TLC) [6]: converted to a diacetylated adduct
modification by a single AAC (TLC) ([6]; individually subjected to AAC(3), AAC(2′), or AAC(6′) overnight): completely converted to its corresponding monoacetylated product
toxicity (A549 cell line): little to no toxicity
MIC [13]: ≤ 16 µg/mL
toxicity (BEAS-2B cell line): little to no toxicity
hemolysis [3]: little to no hemolysis

[H]/N=C(/N)N[C@H]1[C@H](O)[C@@H](O)[C@H](O[C@@H]2O[C@@H](C)[C@](O)(C=O)[C@H]2O[C@@H]2O[C@@H](CO)[C@H](O)[C@@H](O)[C@@H]2NC)[C@@H](N/C(N)=N\[H])[C@@H]1O [STR, streptomycin]
concentration displaying antifungal activity (antifungal MIC) (Pythium insidiosum): 64 µg/mL
safe serum concentration [12]: 30 to 40 µg/mL

NC[C@@H]1O[C@H](O[C@H]2[C@@H](O)[C@H](O[C@@H]3[C@@H](O)[C@H](N)C[C@H](N)[C@H]3O[C@H]3O[C@H](CO)[C@@H](O)[C@H](O)[C@H]3N)O[C@@H]2CO)[C@H](N)[C@@H](O)[C@@H]1O [PAR, paromomycin]
concentration displaying antifungal activity (antifungal MIC) (Pythium insidiosum): 64 µg/mL
safe serum concentration [12]: 30 to 40 µg/mL

Source: paper PMC5154386 (Journal of medicinal chemistry, 2015)
